Measurements: ChEMBL document CHEMBL3232744, “Design, synthesis, acetylcholinesterase inhibition and larvicidal activity of girgensohnine analogs on Aedes aegypti, vector of dengue fever” (Eur J Med Chem, 2014)
Values after ≈ are worked out from the molar mass of the structure shown. Active and inactive are the calls of the source. The calls are words filed in the database; no cut-off is given here.

What was measured:
[1] = Dissociation constant, pKa of the compound; format: physicochemical
Acetylcholinesterase = Acetylcholinesterase (Homo sapiens, UniProt P22303); assay: Inhibition of AChE (unknown origin) by Ellman colorimetric method
Aedes aegypti [2] = assay: Insecticidal activity against third-instar larvae of Aedes aegypti assessed as mortality at 140 ppm after 24 to 48 hrs; format: functional, organism-based
How it was run: (§1)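 Diagnostic screen with third-instar larvae. Five larvae per pot, four replicates per concentration. Compounds tested at 300, 270, 180, 140, 70, 60, 45 and 25 ppm. Control pots held 1% DMSO only. Mortality was scored at 24 and 48 h. Larvae that could not reach the water surface when touched were counted as dead.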

Aedes aegypti [3] = assay: Insecticidal activity against third-instar larvae of Aedes aegypti assessed as mortality after 48 hrs; format: functional
How it was run: (§2)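 In a second bioassay, third-instar larvae were exposed to 150, 130, 100, 85 and 55 ppm, with a 1% DMSO control. Five larvae per pot, four replicates. Death was scored as failure to reach the water surface when touched, at 24 h or 48 h. LC50 and LC99 with confidence intervals came from probit analysis.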

Aedes aegypti [4] = assay: Insecticidal activity against third-instar larvae of Aedes aegypti assessed as mortality at 180 ppm after 24 to 48 hrs; format: functional, organism-based; how it was run: as §1
Aedes aegypti [5] = assay: Insecticidal activity against third-instar larvae of Aedes aegypti assessed as mortality at 300 ppm after 24 to 48 hrs; format: functional, organism-based; how it was run: as §1
Aedes aegypti [6] = assay: Insecticidal activity against third-instar larvae of Aedes aegypti assessed as mortality after 24 hrs; format: functional; how it was run: as §2
Aedes aegypti [7] = assay: Insecticidal activity against third-instar larvae of Aedes aegypti assessed as mortality at 60 ppm after 24 to 48 hrs; format: functional, organism-based; how it was run: as §1
Aedes aegypti [8] = assay: Insecticidal activity against third-instar larvae of Aedes aegypti assessed as mortality at 25 ppm after 24 to 48 hrs; format: functional, organism-based; how it was run: as §1
Aedes aegypti [9] = assay: Insecticidal activity against third-instar larvae of Aedes aegypti assessed as mortality at 70 ppm after 24 to 48 hrs; format: functional, organism-based; how it was run: as §1
Aedes aegypti [10] = assay: Insecticidal activity against third-instar larvae of Aedes aegypti assessed as mortality at 270 ppm after 24 to 48 hrs; format: functional, organism-based; how it was run: as §1
Aedes aegypti [11] = assay: Insecticidal activity against third-instar larvae of Aedes aegypti assessed as mortality at 45 ppm after 24 to 48 hrs; format: functional, organism-based; how it was run: as §1
Aedes aegypti [12] = assay: Insecticidal activity against third-instar larvae of Aedes aegypti assessed as mortality; format: functional
How it was run: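 Third-instar larvae exposed in a diagnostic screen to 1000, 300, 270, 180, 140, 70, 60, 45 and 25 ppm. Five larvae per pot, four replicates per concentration, 1% DMSO-only control. Mortality scored at 24 and 48 h; larvae unable to reach the water surface when touched were counted dead.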

Sequence of Acetylcholinesterase (P22303 whole entry): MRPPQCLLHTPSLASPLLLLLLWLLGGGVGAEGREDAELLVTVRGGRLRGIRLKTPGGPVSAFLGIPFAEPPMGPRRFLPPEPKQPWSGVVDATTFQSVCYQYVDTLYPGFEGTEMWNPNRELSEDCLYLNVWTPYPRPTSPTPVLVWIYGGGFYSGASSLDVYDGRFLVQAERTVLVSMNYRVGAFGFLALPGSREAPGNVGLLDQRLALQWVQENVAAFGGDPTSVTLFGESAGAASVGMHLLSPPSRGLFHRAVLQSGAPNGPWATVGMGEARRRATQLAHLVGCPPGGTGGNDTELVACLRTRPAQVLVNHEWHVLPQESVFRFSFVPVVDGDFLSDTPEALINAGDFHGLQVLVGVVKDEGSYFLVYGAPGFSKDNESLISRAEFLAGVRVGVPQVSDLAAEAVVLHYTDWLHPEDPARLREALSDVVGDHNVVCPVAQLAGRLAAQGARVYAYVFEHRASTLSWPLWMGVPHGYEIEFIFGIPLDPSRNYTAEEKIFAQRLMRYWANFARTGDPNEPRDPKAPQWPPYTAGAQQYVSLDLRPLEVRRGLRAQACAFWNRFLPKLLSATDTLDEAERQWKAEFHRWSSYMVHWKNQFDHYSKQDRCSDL

Q: For COc1cc(C(C#N)N2CCN(C)CC2)cc(OC)c1OC (racemic), which pKa [1] is on record?
A: The pKa was 7.6.

Q: And the IC50 (Acetylcholinesterase)?
A: The IC50 was 406 µM.

Q: With N#CC(c1ccc2c(c1)OCO2)N1CCOCC1 (racemic) as the compound, how does the pKa [1] read?
A: Its pKa is 2.2.

Q: And the IC50 (Acetylcholinesterase)?
A: Its IC50 is 58 µM.

Q: And the Activity (Aedes aegypti [2])?
A: Its Activity is “Active”.

Q: For COc1cc(C(C#N)N2CCOCC2)cc(OC)c1OC (racemic), which pKa [1] is on record?
A: The pKa was 2.1.

Q: And the IC50 (Acetylcholinesterase)?
A: The IC50 was 389 µM.

Q: What does the source list for CN1CCN(C(C#N)c2ccc3c(c2)OCO3)CC1 (racemic)?
A: pKa [1]: 7.6; IC50 (Acetylcholinesterase): 275 µM

Q: With N#CC(c1ccc(O)cc1)N1CCOCC1 (racemic) as the compound, how does the pKa [1] read?
A: Its pKa is 2.4.

Q: For COc1ccc(C(C#N)N2CCCCC2)cc1OC (racemic), which LC99 (Aedes aegypti [3]) is on record?
A: Its LC99 is 155.57 ppm.

Q: And the LC50 (Aedes aegypti [3]; Aedes aegypti, 48 h)?
A: The LC50 was 87.5 µg/mL (≈ 336 µM).

Q: And the pKa [1]?
A: The pKa was 4.

Q: What about the Activity (Aedes aegypti [4]) of the same compound?
A: Its Activity is “Active”.

Q: And the IC50 (Acetylcholinesterase)?
A: Its IC50 is 45 µM.

Q: And the Activity (Aedes aegypti [5])?
A: Its Activity is “Active”.

Q: What about the LC99 (Aedes aegypti [6]) of the same compound?
A: The LC99 was 147.54 ppm.

Q: And the LC50 (Aedes aegypti [6]; Aedes aegypti, 24 h)?
A: Its LC50 is 88.1 µg/mL (≈ 338 µM).

Q: With N#CC(c1ccc(O)cc1)N1CCCCC1 (racemic) as the compound, how does the pKa [1] read?
A: The pKa was 4.2.

Q: And the IC50 (Acetylcholinesterase)?
A: Its IC50 is 93 µM.

Q: For COc1cc(C(C#N)N2CCCCC2)ccc1O (racemic), which pKa [1] is on record?
A: Its pKa is 4.1.

Q: What about the IC50 (Acetylcholinesterase) of the same compound?
A: The IC50 was 448 µM.

Q: With COc1cc(C(C#N)N2CCOCC2)ccc1O (racemic) as the compound, how does the pKa [1] read?
A: The pKa was 2.3.

Q: And the IC50 (Acetylcholinesterase)?
A: Its IC50 is 409 µM.

Q: Which pKa [1] does the source give for COc1ccc(C(C#N)N2CCN(C)CC2)cc1OC (racemic) here?
A: Its pKa is 7.6.

Q: What about the IC50 (Acetylcholinesterase) of the same compound?
A: Its IC50 is 379 µM.

Q: Which Activity (Aedes aegypti [7]) does the source give for COc1ccc(C(C#N)N2CCCC2)cc1OC (racemic) here?
A: The Activity was “Active”.

Q: What about the Activity (Aedes aegypti [8]) of the same compound?
A: The Activity was “Active”.

Q: What about the pKa [1] of the same compound?
A: Its pKa is 4.3.

Q: What about the Activity (Aedes aegypti [4]) of the same compound?
A: The Activity was “Active”.

Q: What about the IC50 (Acetylcholinesterase) of the same compound?
A: Its IC50 is 42 µM.

Q: What about the Activity (Aedes aegypti [2]) of the same compound?
A: Its Activity is “Active”.

Q: For COc1ccc(C(C#N)N2CCOCC2)cc1OC (racemic), which pKa [1] is on record?
A: The pKa was 2.2.

Q: What about the IC50 (Acetylcholinesterase) of the same compound?
A: Its IC50 is 54 µM.

Q: And the Activity (Aedes aegypti [2])?
A: Its Activity is “Active”.

Q: For N#CC(c1ccc2c(c1)OCO2)N1CCCCC1 (racemic), which Activity (Aedes aegypti [8]) is on record?
A: Its Activity is “Active”.

Q: What about the pKa [1] of the same compound?
A: The pKa was 4.

Q: What about the Activity (Aedes aegypti [9]) of the same compound?
A: The Activity was “Active”.

Q: What about the Activity (Aedes aegypti [4]) of the same compound?
A: The Activity was “Active”.

Q: And the IC50 (Acetylcholinesterase)?
A: Its IC50 is 61.4 µM.

Q: What about the Activity (Aedes aegypti [10]) of the same compound?
A: Its Activity is “Active”.

Q: What about the Activity (Aedes aegypti [11]) of the same compound?
A: Its Activity is “Active”.

Q: And the Activity (Aedes aegypti [2])?
A: Its Activity is “Active”.

Q: For N#CC(c1ccc2c(c1)OCO2)N1CCCC1 (racemic), which pKa [1] is on record?
A: Its pKa is 4.3.

Q: What about the Activity (Aedes aegypti [4]) of the same compound?
A: The Activity was “Active”.

Q: And the IC50 (Acetylcholinesterase)?
A: Its IC50 is 51 µM.

Q: And the Activity (Aedes aegypti [10])?
A: Its Activity is “Active”.

Q: And the Activity (Aedes aegypti [2])?
A: Its Activity is “Active”.

Q: For COc1cc(C(C#N)N2CCCCC2)cc(OC)c1OC (racemic), which pKa [1] is on record?
A: Its pKa is 3.9.

Q: What about the IC50 (Acetylcholinesterase) of the same compound?
A: The IC50 was 381 µM.

Q: What does the source list for COc1cc(C(C#N)N2CCCC2)cc(OC)c1OC (racemic)?
A: pKa [1]: 4.2; IC50 (Acetylcholinesterase): 321 µM

Q: Which pKa [1] does the source give for COc1ccc(C(C#N)N2CCCCC2)cc1O (racemic) here?
A: The pKa was 4.

Q: And the IC50 (Acetylcholinesterase)?
A: The IC50 was 478 µM.

Q: With COc1ccc(C(C#N)N2CCCC2)cc1O (racemic) as the compound, how does the pKa [1] read?
A: Its pKa is 4.3.

Q: And the IC50 (Acetylcholinesterase)?
A: Its IC50 is 394 µM.

Q: With COc1ccc(C(C#N)N2CCOCC2)cc1O (racemic) as the compound, how does the pKa [1] read?
A: The pKa was 2.2.

Q: And the IC50 (Acetylcholinesterase)?
A: The IC50 was 363 µM.

Q: With COc1ccc(C(C#N)N2CCN(C)CC2)cc1O (racemic) as the compound, how does the pKa [1] read?
A: The pKa was 7.7.

Q: And the IC50 (Acetylcholinesterase)?
A: Its IC50 is 350 µM.

Q: With COc1cc(C(C#N)N2CCCC2)ccc1O (racemic) as the compound, how does the pKa [1] read?
A: Its pKa is 4.4.

Q: And the IC50 (Acetylcholinesterase)?
A: Its IC50 is 358 µM.

Q: For COc1cc(C(C#N)N2CCN(C)CC2)ccc1O (racemic), which pKa [1] is on record?
A: The pKa was 7.7.

Q: And the IC50 (Acetylcholinesterase)?
A: Its IC50 is 340 µM.

Q: Which pKa [1] does the source give for N#CC(c1ccc(O)cc1)N1CCCC1 (racemic) here?
A: The pKa was 4.5.

Q: Which pKa [1] does the source give for CN1CCN(C(C#N)c2ccc(O)cc2)CC1 (racemic) here?
A: Its pKa is 7.7.

Q: With CCOP(=S)(OCC)Oc1cc(C)nc(C(C)C)n1 [DIMPYLATE] as the compound, how does the IC50 (Acetylcholinesterase) read?
A: The IC50 was 1.9 µM.

Q: For COP(=S)(OC)Oc1ccc(Sc2ccc(OP(=S)(OC)OC)cc2)cc1 [TEMEFOS], which LC50 (Aedes aegypti [12]) is on record?
A: The LC50 was 0.006 µg/mL (≈ 0.0129 µM).
